Each block holds one molecule with its values, some of them ahead of it. Activity calls are given as the source filed them. No cut-off for these calls is given here.
Legend:
[1] = Antiproliferative activity against human A2780cis cells after 72 hrs by SRB assay; format: functional, cell-based
How it was run: (§1)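 Ovarian A2780 and cisplatin-resistant A2780cis cells were exposed for 72 h and stained with SRB. IC50 comes from dose-response curves, as means±SD of three independent experiments. Final DMSO was below 1%, with matched vehicle controls.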

A2780 = experiment: Antiproliferative activity against human A2780 cells after 72 hrs by SRB assay; format: functional, cell-based; conditions: A2780, 72 h; how it was run: as §1
HT-29 [2] = experiment: Antiproliferative activity against human HT-29 cells after 72 hrs by MTT assay; format: functional, cell-based; conditions: HT-29, 72 h
How it was run: (§2)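 MTT read-out after 72 h of continuous exposure. Viability is expressed as percentage of viable cells relative to untreated controls. IC50 comes from dose-response curves. Values are means±SD of four independent experiments (two for some entries). DMSO was below 1%, with vehicle controls at equal DMSO. Precipitation was excluded spectrometrically and microscopically.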

518A2 [3] = experiment: Antiproliferative activity against human 518A2 cells after 72 hrs by MTT assay; format: functional, cell-based; conditions: for IC50: 518A2, 72 h; how it was run: as §2
HCT-116 = experiment: Antiproliferative activity against human HCT116 cells after 72 hrs by MTT assay; format: functional, cell-based; conditions: HCT-116, 72 h; how it was run: as §2
HT-29 [4] = experiment: Cell cycle arrest in human HT-29 cells assessed as accumulation of cells at G2/M phase at 350 nM after 24 hrs by propidium iodide staining-based flow cytometric analysis (reference value: 11.4 +/- 1.4%); format: functional
Chorioallantoic membrane [5] = experiment: Antiangiogenic activity in Leghorn chicken embryo chorioallantoic membrane assessed as induction of hemorrhages at 5 nmol after 24 hrs by light microscopic analysis; format: functional, tissue-based; conditions: Gallus gallus
How it was run: (§3)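 Fertilized chicken eggs, CAM assay. Compound was applied topically into a small silicon foil ring placed on the CAM. The membrane and its extraembryonal blood vessels were monitored over 24 h, with observations at 6 h and 24 h post application.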

HT-29 [6] = experiment: Cell cycle arrest in human HT-29 cells assessed as accumulation of cells at S phase at 250 nM after 24 hrs by propidium iodide staining-based flow cytometric analysis (reference value: 12.3 +/- 0.4%); format: functional
PANC-1 = experiment: Antiproliferative activity against human PANC1 cells after 72 hrs by MTT assay; format: functional, cell-based; conditions: PANC-1, 72 h; how it was run: as §2
HT-29 [7] = experiment: Cell cycle arrest in human HT-29 cells assessed as accumulation of cells at G1 phase at 100 nM after 24 hrs by propidium iodide staining-based flow cytometric analysis (reference value: 75.1 +/- 1.1%); format: functional
HT-29 [8] = experiment: Cell cycle arrest in human HT-29 cells assessed as accumulation of cells at sub G1 phase at 100 nM after 24 hrs by propidium iodide staining-based flow cytometric analysis (reference value: 1.2 +/- 0.3%); format: functional
Chorioallantoic membrane [9] = experiment: Antiangiogenic activity in Leghorn chicken embryo chorioallantoic membrane assessed as disruption of smaller blood vessels at 5 nmol after 6 hrs by light microscopic analysis; format: functional, tissue-based; conditions: Gallus gallus; how it was run: as §3
HT-29 [10] = experiment: Cell cycle arrest in human HT-29 cells assessed as accumulation of cells at G2/M phase at 100 nM after 24 hrs by propidium iodide staining-based flow cytometric analysis (reference value: 11.4 +/- 1.4%); format: functional
HT-29 [11] = experiment: Cell cycle arrest in human HT-29 cells assessed as accumulation of cells at S phase at 100 nM after 24 hrs by propidium iodide staining-based flow cytometric analysis (reference value: 12.3 +/- 0.4%); format: functional
EA.hy 926 = experiment: Antiproliferative activity against human EAhy926 cells after 72 hrs by MTT assay; format: functional, cell-based; conditions: EA.hy 926, 72 h; how it was run: as §2
518A2 [12] = experiment: Induction of cell cycle arrest in human 518A2 cells; format: functional, cell-based
518A2 [13] = experiment: Induction of apoptosis in human 518A2 cells assessed as accumulation at subG1 phase; format: functional, cell-based
Chorioallantoic membrane [14] = experiment: Antiangiogenic activity in Leghorn chicken embryo chorioallantoic membrane assessed as effect on blood vessel length at 5 nmol after 6 hrs by light microscopic analysis; format: functional, tissue-based; conditions: Gallus gallus; how it was run: as §3
HT-29 [15] = experiment: Cell cycle arrest in human HT-29 cells assessed as accumulation of cells at sub G1 phase at 250 nM after 24 hrs by propidium iodide staining-based flow cytometric analysis (reference value: 1.2 +/- 0.3%); format: functional
HT-29 [16] = experiment: Cell cycle arrest in human HT-29 cells assessed as accumulation of cells at S phase at 350 nM after 24 hrs by propidium iodide staining-based flow cytometric analysis (reference value: 12.3 +/- 0.4%); format: functional
Chorioallantoic membrane [17] = experiment: Antiangiogenic activity in Leghorn chicken embryo chorioallantoic membrane assessed as disruption of smaller blood vessels at 5 nmol after 24 hrs by light microscopic analysis; format: functional, tissue-based; conditions: Gallus gallus; how it was run: as §3
HT-29 [18] = experiment: Cell cycle arrest in human HT-29 cells assessed as accumulation of cells at G1 phase at 250 nM after 24 hrs by propidium iodide staining-based flow cytometric analysis (reference value: 75.1 +/- 1.1%); format: functional
HT-29 [19] = experiment: Cell cycle arrest in human HT-29 cells assessed as accumulation of cells at G2/M phase at 250 nM after 24 hrs by propidium iodide staining-based flow cytometric analysis (reference value: 11.4 +/- 1.4%); format: functional
[20] = Antiproliferative activity against human KB-V1/Vbl cells after 72 hrs by MTT assay; format: functional, cell-based; how it was run: as §2
HT-29 [21] = experiment: Cell cycle arrest in human HT-29 cells assessed as accumulation of cells at G2/M phase after 24 hrs by propidium iodide staining-based flow cytometric analysis; format: functional
[22] = Antiproliferative activity against human MCF7/Topo cells after 72 hrs by MTT assay; format: functional, cell-based; how it was run: as §2
HT-29 [23] = experiment: Cell cycle arrest in human HT-29 cells assessed as accumulation of cells at G1 phase at 350 nM after 24 hrs by propidium iodide staining-based flow cytometric analysis (reference value: 75.1 +/- 1.1%); format: functional
Chorioallantoic membrane [24] = experiment: Antiangiogenic activity in Leghorn chicken embryo chorioallantoic membrane assessed as reduction in blood vessel area at 5 nmol after 6 hrs by light microscopic analysis relative to control; format: functional, tissue-based; set-up: scale not given: the % may be the effect or the level left; conditions: Gallus gallus
How it was run: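 The CAM assay was run with topical application into a silicon foil ring atop the CAM of fertilized chicken eggs. Area covered by blood vessels was quantified by fractal analysis relative to control.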

Chorioallantoic membrane [25] = experiment: Antiangiogenic activity in Leghorn chicken embryo chorioallantoic membrane assessed as induction of hemorrhages at 5 nmol after 6 hrs by light microscopic analysis; format: functional, tissue-based; conditions: Gallus gallus; how it was run: as §3
Chorioallantoic membrane [26] = experiment: Antiangiogenic activity in Leghorn chicken embryo chorioallantoic membrane assessed as reduction in diameter of main blood vessel at 5 nmol after 24 hrs by light microscopic analysis; format: functional, tissue-based; conditions: Gallus gallus; how it was run: as §3
DLD-1 = experiment: Antiproliferative activity against human DLD1 cells after 72 hrs by MTT assay; format: functional, cell-based; conditions: DLD-1, 72 h; how it was run: as §2
HT-29 [27] = experiment: Cell cycle arrest in human HT-29 cells assessed as accumulation of cells at sub G1 phase at 350 nM after 24 hrs by propidium iodide staining-based flow cytometric analysis (reference value: 1.2 +/- 0.3%); format: functional

Compound: N#CC1=C(N)Oc2c(cc(Cl)c3ccccc23)C1c1cccc([N+](=O)[O-])c1 (stereo not drawn)
IC50 (HCT-116): 112 nM | IC50 [1]: 46 nM | Activity (HT-29 [4]): 73.5% | Activity (Chorioallantoic membrane [5]): inactive | Activity (HT-29 [6]): 11.3% | IC50 (PANC-1): 65.9 nM | IC50 (A2780): 61.1 nM | Activity (HT-29 [7]): 55.8% | Activity (HT-29 [8]): 2% | IC50 (HT-29 [2]): 209 nM | Activity (Chorioallantoic membrane [9]): Active | Activity (HT-29 [10]): 18.6% | Activity (HT-29 [11]): 23.6% | IC50 (EA.hy 926): 90.8 nM | Activity (518A2 [12]): inactive | Activity (518A2 [13]): Active | Activity (Chorioallantoic membrane [14]): inactive | Activity (HT-29 [15]): 17.6% | Activity (HT-29 [16]): 5.2% | Activity (Chorioallantoic membrane [17]): inactive | Activity (HT-29 [18]): 53.5% | Activity (HT-29 [19]): 17.7% | Activity (518A2 [3]): Dose-dependent effect | IC50 (518A2 [3]): 225 nM | IC50 [20]: 73.3 nM | Activity (HT-29 [21]): Dose-dependent effect | IC50 [22]: 88.5 nM | Activity (HT-29 [23]): 14.8% | Activity (Chorioallantoic membrane [24]): 74% | Activity (Chorioallantoic membrane [25]): Active | Activity (Chorioallantoic membrane [26]): Active | IC50 (DLD-1): 22.3 nM | Activity (HT-29 [27]): 6.6%

Compound: CSc1ccc(C2C(C#N)=C(N)Oc3c2cc(Cl)c2ccccc32)cc1 (stereo not drawn)
IC50 [1]: 1290 nM | IC50 (A2780): 1070 nM | IC50 (HT-29 [2]): 1540 nM | Activity (518A2 [3]): Dose-dependent effect | IC50 (518A2 [3]): 1350 nM

Compound: COc1cc(C2C(C#N)=C(N)Oc3c2ccc2ccccc32)ccc1OCc1ccccc1 (stereo not drawn)
IC50 [1]: 2340 nM | IC50 (A2780): 2150 nM | IC50 (HT-29 [2]): 5820 nM | Activity (518A2 [3]): Dose-dependent effect | IC50 (518A2 [3]): 1660 nM

The next lines start with results.

IC50 (A2780): 5160 nM | IC50 (HT-29 [2]): 9970 nM
Compound: N#CC1=C(N)Oc2c(ccc3ccccc23)C1c1ccc(S(F)(F)(F)(F)F)cc1 (stereo not drawn)
IC50 [1]: 5580 nM | Activity (518A2 [3]): Dose-dependent effect | IC50 (518A2 [3]): 7130 nM

IC50 (A2780): 759 nM | IC50 (HT-29 [2]): 1230 nM
Compound: N#CC1=C(N)Oc2c(ccc3ccccc23)C1c1ccc(C#N)cc1 (stereo not drawn)
IC50 [1]: 774 nM | Activity (518A2 [3]): Dose-dependent effect | IC50 (518A2 [3]): 939 nM

IC50 (A2780): 1440 nM | IC50 (HT-29 [2]): 1590 nM
Compound: N#CC1=C(N)Oc2c(cc(Cl)c3ccccc23)C1c1ccc(C#N)cc1 (stereo not drawn)
IC50 [1]: 1410 nM | Activity (518A2 [3]): Dose-dependent effect | IC50 (518A2 [3]): 753 nM
